An excerpt weighted towards active compounds, which were near 5.1% of everything screened.
STAT1 act: activators of IFN-gamma induced STAT1 signaling; 200,000 tested, 2.6% active; NIH 3T3 STAT1-luciferase reporter, luminescence; 100% = IFN-gamma alone, no compound; activation (% of control), % at 5.5 µM;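 active = activation above the screen-wide mean activation plus 3 SD, cut at about 130% in these data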
APP 5'UTR act: activates APP 5'UTR luciferase reporter. activation, % at 2 µM. SH-SY5Y APP 5'UTR luciferase reporter, luminescence; zero percent = DMSO vehicle wells. AID 1276. 190,000 tested, 1% active;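 active = activation above a set limit, based on mean plus 3 SD of controls, cut at about 140% in these data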
STAT1 inh: reduces IFN-gamma driven STAT1 reporter signal; AID 920; NIH 3T3 STAT1-luciferase reporter, luminescence; 200,000 tested, 0.35% active; inhibition, % at 5.5 µM;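 active = inhibition above a set limit, the mean inhibition across all tested compounds plus 3 SD, cut at about 34% in these data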
NF-kB neuron act: NF-kB expression increase, human neuronal cells; NF-kB reporter expression; active compounds read high; AID 1239; 190,000 tested, 1.6% active; fold change at 12.5 µM; in the data active = fold change above about 3.3
STAT3 inh: reduces IL-6 driven STAT3 reporter signal; U3A cells, IL-6 STAT3-luciferase reporter, luminescence; host cell line lacks STAT1; inhibition, % at 5.5 µM; AID 862; 190,000 tested, 0.89% active;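 active = inhibition above the mean inhibition across all screened compounds plus 3 SD, cut at about 44% in these data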
STAT3 activator: increases IL-6 driven STAT3 reporter signal; 190,000 tested, 0.91% active; U3A cells, IL-6 STAT3-luciferase reporter, luminescence; 100% = signal with IL-6 EC80 alone; activation (% of control), % at 5.6 µM; AID 871;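 active = activation above the screen-wide mean of compound activation plus 3 SD, cut at about 130% in these data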
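Material: human U3A cells carrying STAT3-luciferase construct. Measured by: reporter luminescence signal. Timing: compound 1 h, then IL-6 6 h at 37 °C.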
Each line names hits and unclear results; the compound was inactive in the other large screens.

CCOC(=O)c1[nH]c2ccc(OC)cc2c1NS(=O)(=O)c1ccc(OC)cc1OC	none
Cn1c2ccccc2n2c(=O)c(=O)n(CC(=O)c3ccc(Cl)cc3)nc12	none
Cc1cc([N+](=O)[O-])ccc1N=Nc1c(N)[nH]n(-c2ccccc2)c1=O	none
CC(C)c1ccc(NC(=O)c2n[nH]c(=O)c3ccccc23)cc1	STAT1 act 133.0
Cc1cccc2c(=O)c(Br)c(C)n(Cc3ccccc3)c12	none
O=c1oc2cc(Br)ccc2n1CSC1=NCCS1	NF-kB neuron act 7.66
c1ccc(CNc2ncnc3c2oc2ccccc23)nc1	STAT1 act 132
N#C/C(=C\c1ccccc1)c1ccccn1	STAT1 act 130.4
O=C(COC(=O)CCCSc1nc2ccccc2[nH]1)Nc1ccc(Cl)cc1	none
O=c1[nH]c(-c2ccccn2)nc2ccccc12	STAT1 act 134.6
CCCCCOC(=O)NCC(O)c1ccccc1 (stereo unspecified)	STAT1 act 144
O=c1oc2cc(OCc3ccc(F)cc3F)ccc2cc1-c1ccc2ccccc2n1	none
CN(C(=O)c1cc2sccc2n1C)C1CCCCC1	STAT1 act 142
COc1ccc(OC)c2sc(N3CCc4ccccc4C3)nc12	none
COc1cccc(-c2nnc(-c3ccco3)o2)c1	STAT1 act 144
Cc1ccccc1-c1nnc(SCc2ccccc2)o1	STAT1 act 132.1
COCCNC(=S)N/N=C(\C)c1ccccc1O	NF-kB neuron act 15
CCOc1ccc(CN2CCN(C3CCSCC3)CC2CCO)cc1 (stereo unspecified)	none
CN=c1scc(C)n1/N=C/c1ccc(O)cc1	NF-kB neuron act 12
O=S(=O)(c1ccccc1)n1cc(-c2ccccn2)c(N2CCOCC2)n1	APP 5'UTR act 213.4
CCOC(=O)CCN(Cc1sccc1C)S(=O)(=O)c1ccc(F)cc1	none
Cc1ccc2nc(SCC(=O)Nc3cc(C(F)(F)F)ccc3N3CCOCC3)[nH]c2c1	NF-kB neuron act 3.57
CCN(CC)C(=O)c1cc2sc3ccccc3c2s1	STAT1 act 141.6
Cc1nc(-c2ccccc2)nc(Cl)c1Cl	none
O=c1nc(SCc2cccc(C(F)(F)F)c2)nc2ccccn12	none
Cc1ccc(SCn2nnc3ccccc3c2=O)c(C)c1	STAT1 act 140.9
Brc1ccc(-c2csc(N/N=C/c3ccco3)n2)cc1	none
O=C(/C=C/Nc1ccccc1C(F)(F)F)c1ccco1	APP 5'UTR act 227.9, NF-kB neuron act 6.68
CC(C)C(=O)Nc1cccc(C(=O)Nc2nnc(C(C)C)s2)c1	STAT1 act 146.3
O=C(Nc1cc([N+](=O)[O-])ccc1N1CCOCC1)c1ccco1	none
NC(=O)C1CCN(CC(=O)NC(=O)NC2CCCC2)CC1	none
O=C(Nc1ccc(-c2ccccc2)cc1)c1ccco1	none
CC(C)c1ccc(S(=O)(=O)/N=C2/C=C(Sc3ncn[nH]3)C(=O)c3ccccc32)cc1	STAT3 activator 152
CCOC(=O)c1cc(-c2ccccc2)sc1NC(=O)C(C)OC(=O)c1cccnc1OCC (stereo unspecified)	none
Cc1cccc(NC(=O)Nc2ccc(C)c(C)c2)n1	STAT1 act 129, STAT3 activator 135
O=C(Nc1nnc(-c2ccccc2Cl)o1)c1ccco1	none
CC(=O)OC(/C(O)=C(\C#N)c1nc2ccccc2[nH]1)c1ccccc1 (stereo unspecified)	NF-kB neuron act 3.6
O=C(N/N=C/c1cccnc1)c1ccc2c(c1)OCCO2	none
Cc1ccc2nc(-c3ccc(NC(=O)COC(=O)c4ccc(Br)o4)cc3)sc2c1	STAT1 act 142, APP 5'UTR act 136, NF-kB neuron act 5.3, STAT3 inh 43
Cc1sc2c(c1C)c(=O)nc1scc(C)n12	none (no result: NF-kB neuron act)
CCCC1=Nc2cc(C(=O)NCCCOC(C)C)ccc2Sc2ccccc21	none
CC(C)c1ccc(-n2cnn(-c3ncccc3[N+](=O)[O-])c2=O)cc1	APP 5'UTR act 140, NF-kB neuron act 8.6
Nc1nc(CCl)nc(Nc2ccccc2)n1	none
CC(C)Cc1cc(C(=O)Nc2ccc3c(c2)OCO3)no1	STAT1 act 131.8
Cc1nc2ccccn2c1C(=O)Nc1ccc(Cl)cc1	STAT1 act 140.3
CCCNC(=O)CSc1nc2[nH]ncc2c(=O)[nH]1	none
CCOc1ccc(C(=O)N/N=C/c2ccc(SC)cc2)cc1	none
Cc1ccc(NC(=O)c2cncc(Br)c2)cc1S(=O)(=O)N(C)C	STAT1 act 136
CC1Cc2ccccc2N1C(=O)CSc1nnc(-c2ccccc2)c(-c2ccccc2)n1 (stereo unspecified)	none
CCC(=O)Nc1cccc(NC(=S)NC(=O)c2ccc(Cl)cc2Cl)c1	none
COc1ccc2[nH]c3nc(SCc4nnc(-c5ccccc5)o4)nnc3c2c1	none
CCOc1ccccc1NC(=S)N1CCC(NC(=O)C(C)(C)C)CC1	none
N/C(=N\c1nc(CSc2ccc(Cl)cc2)cc(=O)[nH]1)Nc1ccccc1C(F)(F)F	none
O=C(O)c1ccc(/C=C/c2ccc3cccc(O)c3n2)cc1	none
CC(C)Oc1cccc(C(=O)NC(=S)Nc2ccccc2)c1	STAT1 act 145
Cc1ccc2nc(-c3sc4nc(C)cc(C)c4c3N)[nH]c2c1	STAT1 act 131, APP 5'UTR act 170, STAT3 activator 140
COc1ccc(C(=O)O/N=C(/C)c2cccs2)cc1	none
O=C(COC(=O)c1ccccc1F)c1ccc(-n2nncc2-c2ccco2)cc1	none
Cc1ccc(NC(=S)Nn2cnnc2)cc1	none
O=c1oc2ccccc2cc1-c1nc(-c2ccccc2)no1	STAT1 act 144.6, NF-kB neuron act 4.12
CCCCNCC#CCOc1cc(C)ccc1C(C)C	none
Nc1nccc(/C=C/c2c(F)cccc2Cl)n1	none
COc1ccc(C(=O)NCc2ccc(S(N)(=O)=O)cc2)cc1[N+](=O)[O-]	none
Clc1ccc(-c2ccc(/C=N/Nc3nncc(-c4ccccc4)n3)o2)cc1	none
COc1ccc(C(CC(=O)Nc2nccs2)n2cccc2)cc1 (stereo unspecified)	STAT1 act 156, APP 5'UTR act 194, NF-kB neuron act 4.5
CC1CCN(c2ccc(NC(=O)Cc3ccccc3)cc2)CC1	STAT1 act 142
CCN(CC)c1ccc(NC(=O)COC(=O)/C=C/c2nc3ccccc3s2)cc1	none
CCOc1ccc(-c2cn(-c3ccc(OC)cc3)c(SC)n2)cc1	STAT1 act 143.6, NF-kB neuron act 3.8
Cc1c(Cl)cccc1NC(=O)c1ccc(-n2ccnc2)nc1	none
Cn1c(=NC(=O)CCl)sc2ccccc21	none
N/C(=N\OC(=O)c1cc(Br)ccc1Cl)c1ccccn1	APP 5'UTR act 180.4, NF-kB neuron act 5.99

Bioassay records from PubChem.
